Reference: ChEMBL document CHEMBL4145601, “Novel Nitric Oxide Donors of Phenylsulfonylfuroxan and 3-Benzyl Coumarin Derivatives as Potent Antitumor Agents” (ACS Med Chem Lett, 2018)
Active and inactive are the calls of the source. The calls are words filed in the database; no cut-off is given here.

Experiments:
MV4-11 = experiment: Antiproliferative activity against human MV411 cells after 72 hrs by MTS assay; format: functional, cell-based; conditions: MV4-11, 72 h
How it was run: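 Human myeloid leukaemia MV-4-11 cells; antiproliferation read by MTS assay. IC50 is the mean of triplicate determinations.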

MCF-10A = experiment: Cytotoxicity against human MCF10A cells after 72 hrs by MTS assay; format: cell-based
How it was run: (§1)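 Non-tumour human cells were HUVEC (umbilical vein endothelial), T29 (immortalized, nontumorigenic ovarian epithelial), WI-38 (lung fibroblasts) and MCF-10A (nontumorigenic breast epithelial). Viability was read by tetrazolium assay. IC50 is the mean of triplicate determinations.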

WI-38 = experiment: Cytotoxicity against human WI38 cells after 72 hrs by MTS assay; format: cell-based; conditions: WI-38, 72 h; how it was run: as §1
[1] = Antiproliferative activity against human OVCA429 cells after 48 hrs by MTT assay; format: functional, cell-based; conditions: OVCA429, 48 h
How it was run: (§2)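 Human tumour lines were HeLa (cervical), SKOV3, OVCA429, OVCA433 and A2780 (ovarian), A549 (non-small cell lung), MDA-MB-231 and MCF-7 (breast), and KB (oral epidermoid). Antiproliferation was read by MTT assay. IC50 is the mean of triplicate determinations.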

MM1.S = experiment: Antiproliferative activity against human MM1S cells after 72 hrs by MTS assay; format: functional, cell-based
MDA-MB-231 = experiment: Antiproliferative activity against human MDA-MB-231 cells after 48 hrs by MTT assay; format: functional, cell-based; conditions: MDA-MB-231, 48 h
A2780 [2] = experiment: Antiproliferative activity against human A2780 cells after 48 hrs by MTT assay; format: functional, cell-based; conditions: A2780, 48 h; how it was run: as §2
SK-OV-3 = experiment: Antiproliferative activity against human SKOV3 cells after 48 hrs by MTT assay; format: functional, cell-based; conditions: SK-OV-3, 48 h; how it was run: as §2
[3] = Drug metabolism in human A2780 cells assessed as nitric oxide release at 100 uM after 150 mins by Griess assay; format: ADME, cell-based; conditions: a2780, 2.5 h
[4] = Cytotoxicity against human T29 cells after 48 hrs by MTT assay; format: cell-based; conditions: T29, 48 h; how it was run: as §1
[5] = Antiproliferative activity against human A2780/CDDP cells after 48 hrs by MTT assay; format: functional, cell-based
How it was run: (§3)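 Drug-resistant human tumour lines were A2780/CDDP (cisplatin-resistant ovarian), MDA-MB-231/Gem (gemcitabine-resistant breast), MCF-7/ADR and KB-V. Antiproliferation was read by MTT assay. IC50 is the mean of triplicate determinations.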

NCI/ADR-RES = experiment: Antiproliferative activity against human MCF7/ADR cells after 48 hrs by MTT assay; format: functional, cell-based; how it was run: as §3
[6] = Antiproliferative activity against human OVCA433 cells after 48 hrs by MTT assay; format: functional, cell-based; conditions: OVCA433, 48 h; how it was run: as §2
[7] = Selectivity ratio of IC50 for human A2780 cells to IC50 for A2780/CDDP cells; format: functional
How it was run: (§4)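 Selectivity ratio = IC50 in the drug-sensitive parent line / IC50 in its resistant subline (A2780 vs A2780/CDDP, MDA-MB-231 vs MDA-MB-231/Gem, MCF-7 vs MCF-7/ADR, KB vs KB-V). Each IC50 came from MTT assays, mean of triplicates.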

HeLa = experiment: Antiproliferative activity against human HeLa cells after 48 hrs by MTT assay; format: functional, cell-based; how it was run: as §2
[8] = Antiproliferative activity against human MDA-MB-231/Gem cells after 48 hrs by MTT assay; format: functional, cell-based
HUVEC = experiment: Cytotoxicity against HUVEC after 48 hrs by MTT assay; format: cell-based; conditions: Homo sapiens; how it was run: as §1
[9] = Antiproliferative activity against human KBV cells after 48 hrs by MTT assay; format: functional, cell-based; how it was run: as §3
A2780 [10] = experiment: Induction of apoptosis in human A2780 cells assessed as increase in early apoptotic cells at 10 to 20 nM measured after 24 hrs by Annexin-V-FITC/propidium iodide staining based flow cytometric method; format: functional, cell-based
A549 = experiment: Antiproliferative activity against human A549 cells after 48 hrs by MTT assay; format: functional, cell-based; conditions: A549, 48 h; how it was run: as §2
KB = experiment: Antiproliferative activity against human KB cells after 48 hrs by MTT assay; format: functional, cell-based; how it was run: as §2
[11] = Selectivity ratio of IC50 for human MDA-MB-231 cells to IC50 for MDA-MB-231/Gem cells; format: functional; how it was run: as §4
[12] = target: Dual specificity mitogen-activated protein kinase kinase; MEK1/2 (Homo sapiens) (UniProt P36507+Q02750); experiment: Inhibition of MEK (unknown origin); format: protein assay
[13] = Selectivity ratio of IC50 for human MCF7 cells to IC50 for MCF7/ADR cells; format: functional; how it was run: as §4
MCF7 = experiment: Antiproliferative activity against human MCF7 cells after 48 hrs by MTT assay; format: functional, cell-based; conditions: MCF7, 48 h; how it was run: as §2
[14] = Selectivity ratio of IC50 for human KB cells to IC50 for KBV cells; format: functional; how it was run: as §4
Homo sapiens = species: Homo sapiens; experiment: Antiproliferative activity against human A2780/CDDP cells at 50 nM after 48 hrs in presence of scavenger c-PTIO by MTT assay; format: functional, cell-based
How it was run: (§5)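 A2780 and A2780/CDDP cells were exposed to compound at 50 nM together with a series of concentrations of the NO scavenger c-PTIO. Antiproliferation was measured and reported as mean ± SEM of two independent experiments.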

A2780 [15] = experiment: Antiproliferative activity against human A2780 cells at 50 nM after 48 hrs in presence of scavenger c-PTIO by MTT assay; format: functional, cell-based; how it was run: as §5

Chain of Dual specificity mitogen-activated protein kinase kinase; MEK1/2 (Homo sapiens) (P36507 whole entry, looked up): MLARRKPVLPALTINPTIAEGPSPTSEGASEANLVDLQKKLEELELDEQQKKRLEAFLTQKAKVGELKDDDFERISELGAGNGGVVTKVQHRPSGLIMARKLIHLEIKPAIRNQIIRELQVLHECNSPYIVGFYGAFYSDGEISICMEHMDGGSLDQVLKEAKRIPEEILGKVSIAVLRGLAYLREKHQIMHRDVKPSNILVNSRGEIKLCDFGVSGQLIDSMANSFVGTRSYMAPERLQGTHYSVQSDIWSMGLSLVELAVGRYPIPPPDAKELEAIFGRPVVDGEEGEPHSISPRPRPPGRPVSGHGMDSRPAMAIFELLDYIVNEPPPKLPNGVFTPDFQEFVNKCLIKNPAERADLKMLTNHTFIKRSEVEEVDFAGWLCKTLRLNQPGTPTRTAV
Chain of Dual specificity mitogen-activated protein kinase kinase; MEK1/2 (Homo sapiens) (Q02750 whole entry, looked up): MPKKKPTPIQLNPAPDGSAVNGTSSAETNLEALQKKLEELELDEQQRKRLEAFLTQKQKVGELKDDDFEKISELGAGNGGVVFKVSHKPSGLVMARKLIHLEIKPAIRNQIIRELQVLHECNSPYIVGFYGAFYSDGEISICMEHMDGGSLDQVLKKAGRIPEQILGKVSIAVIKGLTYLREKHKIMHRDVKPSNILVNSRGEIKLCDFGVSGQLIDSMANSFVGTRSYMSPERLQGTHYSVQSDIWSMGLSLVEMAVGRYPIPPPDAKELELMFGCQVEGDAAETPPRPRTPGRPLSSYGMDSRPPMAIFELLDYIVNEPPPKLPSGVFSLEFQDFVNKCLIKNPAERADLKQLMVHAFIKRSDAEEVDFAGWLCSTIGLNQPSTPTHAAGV

Row | Compound | IC50 (MV4-11) | IC50 (WI-38) | IC50 [1] | IC50 (MM1.S) | IC50 (MDA-MB-231) | IC50 (A2780 [2]) | IC50 (SK-OV-3) | IC50 [5] | IC50 (NCI/ADR-RES) | IC50 [6] | Ratio IC50 [7] | IC50 (HeLa) | IC50 [8] | IC50 [9] | IC50 (A549) | IC50 (KB) | Ratio IC50 [11] | Ratio IC50 [13] | IC50 (MCF7) | Ratio IC50 [14] | further results
1 | Nc1cccc2c1CN(C1CCC(=O)NC1=O)C2=O (stereo not given) [LENALIDOMIDE] | > 20000 nM | > 20000 nM |  |  |  |  |  |  |  |  |  |  |  |  |  |  |  |  |  |  | IC50 (MCF-10A): > 20000 nM
2 | COc1cc(OCCOc2no[n+]([O-])c2S(=O)(=O)c2ccccc2)ccc1C(=O)/C=C/c1ccc(F)cc1 | 29.6 nM | 560 nM | 4 nM | 25 nM | 1.4 nM | 14.5 nM | 25 nM | 34.1 nM | 47.9 nM | 6.6 nM | 0.4 | 6.9 nM | 93 nM | 10.1 nM | 3.5 nM | 1660 nM | 0.02 | 29.5 | 1410 nM | 164.9 | Drug metabolism [3]: Metabolite_Detected; IC50 [4]: 3500 nM; IC50 (HUVEC): 360 nM; Activity (A2780 [10]): Active; inhibition [12]: inactive
3 | CNS(=O)(=O)Nc1cccc(Cc2c(C)c3ccc(OCCOc4no[n+]([O-])c4S(=O)(=O)c4ccccc4)cc3oc2=O)c1 | 66.3 nM | 1360 nM | 6.1 nM | 24 nM | 1.1 nM | 10.2 nM | 19.2 nM | 47.2 nM | 50.1 nM | 16.3 nM | 0.2 | 15.4 nM | 50.4 nM | 65.4 nM | 7.9 nM | 1140 nM | 0.02 | 62.5 | 3130 nM | 17.5 | Drug metabolism [3]: Metabolite_Detected; IC50 [4]: > 5000 nM; IC50 (HUVEC): 190 nM; inhibition [12]: inactive
4 | COc1cccc2c1C(=O)c1c(O)c3c(c(O)c1C2=O)C[C@@](O)(C(=O)CO)C[C@@H]3O[C@H]1C[C@H](N)[C@H](O)[C@H](C)O1 [DOXORUBICIN] |  |  |  |  |  |  |  |  | > 100000 nM |  |  |  |  |  |  |  |  |  |  |  | 
5 | COCCOc1no[n+]([O-])c1S(=O)(=O)c1ccccc1 |  |  | 5170 nM |  | 1230 nM | 1640 nM | 3910 nM | 4820 nM | 7840 nM | 4390 nM | 0.3 | 8830 nM | 4750 nM | 1960 nM | 4780 nM | 3690 nM | 0.3 | 0.5 | 3500 nM | 1.9 | 
6 | COc1cc(OCCOc2no[n+]([O-])c2S(=O)(=O)c2ccccc2)ccc1C(=O)/C=C/c1ccccc1 | 29.3 nM | 440 nM | 4.4 nM | 28 nM | 0.5 nM | 8.7 nM | 35.8 nM | 51.7 nM | 18 nM | 10.1 nM | 0.2 | 17.8 nM | 10.5 nM | 13.9 nM | 3.3 nM | 2180 nM | 0.05 | 103.6 | 1860 nM | 157 | Drug metabolism [3]: Metabolite_Detected; IC50 [4]: 2500 nM; IC50 (HUVEC): 410 nM; inhibition [12]: inactive
7 | Cc1c(Cc2ccc(F)cc2)c(=O)oc2cc(OCCOc3no[n+]([O-])c3S(=O)(=O)c3ccccc3)ccc12 | 27.2 nM | > 20000 nM | 3.9 nM | 143 nM | 0.8 nM | 6.6 nM | 8.3 nM | 22.8 nM | 5.1 nM | 3.3 nM | 0.3 | 2.8 nM | 6.9 nM | 11 nM | 3.7 nM | 3230 nM | 0.1 | 559.4 | 2850 nM | 294 | Drug metabolism [3]: Metabolite_Detected; IC50 [4]: > 5000 nM; IC50 (MCF-10A): > 20000 nM; IC50 (HUVEC): 270 nM; Activity (A2780 [10]): Active; Activity (Homo sapiens): inactive; inhibition [12]: inactive; Activity (A2780 [15]): inactive
8 | Cc1c(Cc2ccccc2)c(=O)oc2cc(OCCOc3no[n+]([O-])c3S(=O)(=O)c3ccccc3)ccc12 | 24.5 nM | > 20000 nM | 1.7 nM | 12 nM | 6 nM | 12.7 nM | 17.3 nM | 94 nM | 16.3 nM | 1.1 nM | 0.1 | 22.9 nM | 25.2 nM | 16 nM | 2 nM | 4540 nM | 0.2 | 144.2 | 2350 nM | 283.9 | Drug metabolism [3]: Metabolite_Detected; IC50 [4]: > 5000 nM; IC50 (MCF-10A): > 20000 nM; IC50 (HUVEC): 440 nM; inhibition [12]: inactive
9 | Cc1ccc(NC(=O)NCc2ccc3c(c2)CN(C2CCC(=O)NC2=O)C3=O)cc1Cl (stereo not given) | 0.3 nM | > 20000 nM |  |  |  |  |  |  |  |  |  |  |  |  |  |  |  |  |  |  | IC50 (MCF-10A): 5 nM
